Active and inactive are the calls of the source. The calls are words filed in the database; no cut-off is given here.
Experiments:
[1] = Cytotoxicity against human BxPC3 cells co-cultured with human mesothelial cells after 4 hrs by firefly luciferase assay relative to control; type: functional, cell-based; conditions: BXPC-3, 4 h
Procedure, shortened: (§1)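 Luciferase-expressing cancer cells in suspension were treated with a series of compound concentrations or DMSO, overlaid on confluent human mesothelial monolayers for 4 h, and washed to remove non-adherent cells. Surviving adherent cells were read by luciferase luminescence relative to vehicle, and EC50 was derived from the concentration series.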

[2] = Cytotoxicity against human SKOV3 cells co-cultured with human mesothelial cells after 4 hrs by firefly luciferase assay relative to control; type: functional, cell-based; conditions: SK-OV-3, 4 h; procedure, shortened: as §1
[3] = Antitumor activity against human MIAPaCa2 cells xenografted in ip dosed Ncr-Nu/Nu mouse assessed as metastases administered on day 1, 3, 5, 7 and measured after 8 weeks by fluorescent imaging analysis (reference value: 40%); type: functional, MIA PaCa-2
Procedure, shortened: (§2)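 Orthotopic pancreatic model in male NCr-Nu/Nu nude mice, 6-8 wk old. 1×10⁶ RFP-expressing MiaPaCa-2 cells in soluble ECM were injected into the pancreatic tail. Tumour resected with distal pancreatectomy, with no residual disease confirmed by intraoperative RFP imaging. Compound or vehicle (4:1 PEG400:EtOH) given IP at surgery and on days 3, 5 and 7. Local and metastatic recurrence scored by fluorescent imaging after 8 weeks.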

A2780 [4] = test: Cytotoxicity against human A2780 cells co-cultured with human mesothelial cells at 10 uM after 4 hrs by firefly luciferase assay relative to control; type: functional
Procedure, shortened: (§3)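 Co-culture of luciferase-transduced cancer cells (puromycin/G418-selected retroviral pLuc) with confluent human mesothelial monolayers. Suspended cancer cells plus 10 µM compound (final) or DMSO were overlaid for 4 h. Non-adherent cells were washed off and surviving adherent cells quantified by firefly luciferase luminescence. Efficacy = treated/DMSO luminescence ratio; mean±SEM, n=3.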

[5] = Cytotoxicity against human SU86 cells co-cultured with human mesothelial cells at 10 uM after 4 hrs by firefly luciferase assay relative to control; type: functional; procedure, shortened: as §3
[6] = Antimetastatic activity against human MIAPaCa2 cells xenografted in ip dosed Ncr-Nu/Nu mouse assessed as total recurrence administered on day 1, 3, 5, 7 and measured after 8 weeks by fluorescent imaging analysis (reference value: 67%); type: functional, MIA PaCa-2; procedure, shortened: as §2
[7] = Antimetastatic activity against human MIAPaCa2 cells xenografted in ip dosed Ncr-Nu/Nu mouse assessed as local recurrence administered on day 1, 3, 5, 7 and measured after 8 weeks by fluorescent imaging analysis (reference value: 60%); type: functional, MIA PaCa-2; procedure, shortened: as §2
[8] = Cytotoxicity against human SU86 cells co-cultured with human mesothelial cells after 4 hrs by firefly luciferase assay relative to control; type: functional, cell-based; procedure, shortened: as §1
[9] = Cytotoxicity against human BxPC3 cells co-cultured with human mesothelial cells at 10 uM after 4 hrs by firefly luciferase assay relative to control; type: functional, BXPC-3; procedure, shortened: as §3
A2780 [10] = test: Cytotoxicity against human A2780 cells co-cultured with human mesothelial cells after 4 hrs by firefly luciferase assay relative to control; type: functional, cell-based; conditions: A2780, 4 h; procedure, shortened: as §1
[11] = Cytotoxicity against human SKOV3 cells co-cultured with human mesothelial cells at 10 uM after 4 hrs by firefly luciferase assay relative to control; type: functional, SK-OV-3; procedure, shortened: as §3
Mus musculus [12] = test: Toxicity in athymic nu/nu mouse xenografted with human A2780 cells assessed as weight loss at 5 mg/kg, ip administered thrice a week for 14 days; type: organism-based; set-up: dose 5 mg/kg, route intraperitoneal; conditions: in vivo, 336 h
Mus musculus [13] = test: Toxicity in athymic nu/nu mouse xenografted with human SKOV3 cells assessed as weight loss at 5 mg/kg, ip administered thrice a week for 14 days; type: organism-based, SK-OV-3; set-up: dose 5 mg/kg, route intraperitoneal; conditions: in vivo, 336 h
A2780 [14] = test: Induction of apoptosis in human A2780 cells assessed as increased cellular levels of cleaved PARP at 5 uM after 4 hrs by immunoblot analysis; type: functional, cell-based
Procedure, shortened: (§4)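 A2780 cells were suspended and allowed to adhere for 4 h with DMSO or test compound (5 µM in DMSO). Cells were collected and lysed, lysates normalised for total protein, and cleaved PARP and cleaved caspase 3 detected by immunoblot with actin as loading control. A sulfide analog served as negative control.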

SK-OV-3 = test: Inhibition of peritoneal carcinomatosis of human SKOV3 cells in athymic nu/nu mouse at 5 mg/kg, ip administered thrice a week for 14 days by luciferase reporter assay relative to vehicle-treated control; type: functional, organism-based; set-up: dose 5 mg/kg
Procedure, shortened: (§5)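 Athymic female nu/nu mice, 5 weeks old, received 5 mg/kg compound or vehicle (80% PEG400:20% ethanol) IP 4 h before IP injection of 1.5×10⁶ A2780-luc or 2×10⁶ SKOV3-luc cells, n=7 per arm. Dosing continued IP three times a week for 14 days. Tumour burden was imaged weekly by abdominal bioluminescence after IP D-luciferin/ketamine/xylazine; mean±SEM, unpaired t-test vs vehicle.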

A2780 [15] = test: Inhibition of peritoneal carcinomatosis of human A2780 cells in athymic nu/nu mouse at 5 mg/kg, ip administered thrice a week for 14 days by luciferase reporter assay relative to vehicle-treated control; type: functional, organism-based; set-up: dose 5 mg/kg; procedure, shortened: as §5
A2780 [16] = test: Induction of apoptosis in human A2780 cells assessed as increased cellular levels of cleaved caspase 3 at 5 uM after 4 hrs by immunoblot analysis; type: functional, cell-based; procedure, shortened: as §4
HT-29 [17] = test: Reduction of cellular GSH level in human HT-29 cells after 24 hrs by […]; type: functional, cell-based
Procedure, shortened: (§6)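 Glutathione was measured with a commercial kit per the manufacturer's instructions, with TNB production rate proportional to GSH. Cell-free GSH was tested with compounds, and HT-29 luciferase cell lysates were assayed after compound exposure.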

HT-29 [18] = test: Cytotoxicity against human HT-29 cells co-cultured with human mesothelial cells at 50 to 200 uM preincubated for 24 hrs followed by co-culturing measured after 4 hrs by firefly luciferase assay relative to control; type: functional, cell-based; conditions: in the assay text read “after 5 hrs” for “after 4 hrs”
Procedure, shortened: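 Luciferase-expressing HT-29 cells were pretreated 24 h with water or various BSO concentrations, trypsin-suspended, then overlaid on confluent human mesothelial monolayers with compound and BSO for 5 h. Non-adherent cells were washed off and survivors read by luciferase luminescence.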

[19] = Glutathione reactivity assessed as reduction in detectable GSH level by Ellman's reagent-based assay; procedure, shortened: as §6
HT-29 [20] = test: Induction of apoptosis in human HT-29 cells at 10 uM incubated for 30 mins followed by coculturing with human mesothelial cells for 5 hrs by firefly luciferase assay in presence of NAC; type: functional, cell-based
Procedure, shortened: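 Firefly luciferase-expressing HT-29 cells were incubated 30 min with compound plus vehicle (water) or 680 µM N-acetylcysteine, trypsin-suspended, and co-cultured 5 h on human mesothelial monolayers with compound and NAC. Surviving adherent cells were detected by luciferase luminescence; mean light output ±SEM.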

HT-29 [21] = test: Reduction of cellular GSH level in human HT-29 cells incubated for 30 mins followed by co-culturing with human mesothelial cells measured after 5 hrs by […]; type: functional, cell-based
HT-29 [22] = test: Induction of apoptosis in human HT-29 cells using compound pre-mixed with NAC; type: functional, cell-based

## Cc1ccc2oc(C(C)(C)c3ccc(S(=O)(=O)/C=C/C#N)cc3)nc2c1
[1]
  EC50: 3.5 µM
[2]
  EC50: 5.6 µM
[3]
  Activity: 10%
A2780 [4]
  Ratio: 0.1
[5]
  Ratio: 0.2
[6]
  Activity: 50%
[7]
  Activity: 40%
[8]
  EC50: 7.3 µM
[9]
  Ratio: 0.09
A2780 [10]
  EC50: 2.1 µM
[11]
  Ratio: 0.17

## CC(C)(C(=O)NCc1ccccc1)c1ccc(S(=O)(=O)/C=C/C#N)cc1
[1]
  EC50: 3.7 µM
[2]
  EC50: 8.7 µM
[3]
  Activity: 6%
Mus musculus [12]
  Activity: Non-toxic
A2780 [4]
  Ratio: 0.1
Mus musculus [13]
  Activity: Non-toxic
A2780 [14]
  Activity: Active
[5]
  Ratio: 0.21
[6]
  Activity: 6%
[7]
  Activity: 6%
[8]
  EC50: 7.4 µM
SK-OV-3
  inhibition: Active
[9]
  Ratio: 0.16
A2780 [15]
  inhibition: Active
A2780 [16]
  Activity: Active
A2780 [10]
  EC50: 3 µM
[11]
  Ratio: 0.52

## CC(C)(C)c1cc(S(=O)(=O)/C=C/C#N)ccc1OCC(=O)NC1CCCCC1
[1]
  EC50: 3.4 µM
[2]
  EC50: 6.1 µM
Mus musculus [12]
  Activity: Non-toxic
A2780 [4]
  Ratio: 0.01
Mus musculus [13]
  Activity: Non-toxic
A2780 [14]
  Activity: Active
[5]
  Ratio: 0.21
[8]
  EC50: 6.6 µM
SK-OV-3
  inhibition: Active
[9]
  Ratio: 0.09
A2780 [15]
  inhibition: Active
A2780 [16]
  Activity: Active
A2780 [10]
  EC50: 2.6 µM
[11]
  Ratio: 0.19

## CC(C)(c1ccc(S(=O)(=O)/C=C/C#N)cc1)c1nc2ccccc2o1
[1]
  EC50: 3.1 µM
[2]
  EC50: 5.4 µM
Mus musculus [12]
  Activity: Non-toxic
A2780 [4]
  Ratio: 0.01
Mus musculus [13]
  Activity: Non-toxic
A2780 [14]
  Activity: Active
[5]
  Ratio: 0.29
[8]
  EC50: 6.5 µM
SK-OV-3
  inhibition: Active
[9]
  Ratio: 0.24
A2780 [15]
  inhibition: Active
A2780 [16]
  Activity: Active
A2780 [10]
  EC50: 2.2 µM
[11]
  Ratio: 0.17

## N#C/C=C/S(=O)(=O)c1ccc(C2(C(=O)NC3CCCCC3)CCC2)cc1
[1]
  EC50: 3.6 µM
[2]
  EC50: 7.4 µM
[3]
  Activity: 20%
Mus musculus [12]
  Activity: Non-toxic
A2780 [4]
  Ratio: 0.09
Mus musculus [13]
  Activity: Non-toxic
A2780 [14]
  Activity: Active
[5]
  Ratio: 0.32
[6]
  Activity: 40%
[7]
  Activity: 30%
[8]
  EC50: 8 µM
SK-OV-3
  inhibition: Active
[9]
  Ratio: 0.18
A2780 [15]
  inhibition: Active
A2780 [16]
  Activity: Active
A2780 [10]
  EC50: 3.1 µM
[11]
  Ratio: 0.33

## CC(C)(c1ccc(S(=O)(=O)/C=C/C#N)cc1)c1nnc(-c2ccccc2)o1
[1]
  EC50: 3.1 µM
[2]
  EC50: 5.7 µM
[3]
  Activity: 0%
A2780 [4]
  Ratio: 0.06
[5]
  Ratio: 0.45
[6]
  Activity: 45%
[7]
  Activity: 45%
[8]
  EC50: 6.2 µM
[9]
  Ratio: 0.24
A2780 [10]
  EC50: 2.6 µM
[11]
  Ratio: 0.25

## CCCCS(=N)(=O)CC[C@H](N)C(=O)O (some centres not stated)
HT-29 [17]
  Activity: Active
HT-29 [18]
  Activity: inactive

## CC(C)(C)c1ccc(S(=O)(=O)/C=C/C#N)cc1 [BAY-11-7085]
[1]
  EC50: 3.5 µM
[2]
  EC50: 5 µM
[3]
  Activity: 31%
Mus musculus [12]
  Activity: Non-toxic
A2780 [4]
  Ratio: 0.04
Mus musculus [13]
  Activity: Non-toxic
[19]
  Activity: Active
A2780 [14]
  Activity: Active
[5]
  Ratio: 0.13
[6]
  Activity: 38%
[7]
  Activity: 31%
[8]
  EC50: 5.9 µM
HT-29 [20]
  Activity: inactive
SK-OV-3
  inhibition: Active
[9]
  Ratio: 0.07
A2780 [15]
  inhibition: Active
HT-29 [21]
  Activity: Active
A2780 [16]
  Activity: Active
A2780 [10]
  EC50: 2.6 µM
[11]
  Ratio: 0.32
HT-29 [22]
  Activity: inactive
